Results: publication PMC8970626 (Biochemistry, 2022)
Where “and” joins values, the source holds several entries; their conditions need not be identical. Equal entries are not always repeated.

Key:
rat CYP24A1 = conditions: cited from earlier work
human CYP24A1 (hCYP24A1) = target: T1, human CYP24A1 (hCYP24A1) (Homo sapiens, UniProt Q07973); assay: Spectral ligand binding assay with hCYP24A1; conditions: for spectral response on titration (type-I, high-spin transition): hCYP24A1 without hAdx
T1 sequence (Q07973 36-514): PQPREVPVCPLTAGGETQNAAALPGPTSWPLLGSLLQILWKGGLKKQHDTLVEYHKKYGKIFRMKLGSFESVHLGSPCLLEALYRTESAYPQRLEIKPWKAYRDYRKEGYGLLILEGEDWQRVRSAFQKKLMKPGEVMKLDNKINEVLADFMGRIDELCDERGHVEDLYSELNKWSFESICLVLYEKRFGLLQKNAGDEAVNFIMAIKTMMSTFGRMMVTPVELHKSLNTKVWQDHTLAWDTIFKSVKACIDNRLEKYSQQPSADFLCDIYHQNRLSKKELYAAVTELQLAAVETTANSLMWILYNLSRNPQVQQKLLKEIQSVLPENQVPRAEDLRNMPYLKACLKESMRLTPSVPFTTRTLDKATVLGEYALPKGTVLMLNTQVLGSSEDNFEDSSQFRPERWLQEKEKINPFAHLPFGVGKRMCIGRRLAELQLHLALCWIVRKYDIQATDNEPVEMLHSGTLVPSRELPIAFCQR

rat CYP24A1 (rCYP24A1) = target: T2, rat CYP24A1 (rCYP24A1) (Rattus norvegicus, UniProt Q09128); assay: Spectral ligand binding assay with rCYP24A1; conditions: rCYP24A1, no Adx
T2 sequence (Q09128 36-514): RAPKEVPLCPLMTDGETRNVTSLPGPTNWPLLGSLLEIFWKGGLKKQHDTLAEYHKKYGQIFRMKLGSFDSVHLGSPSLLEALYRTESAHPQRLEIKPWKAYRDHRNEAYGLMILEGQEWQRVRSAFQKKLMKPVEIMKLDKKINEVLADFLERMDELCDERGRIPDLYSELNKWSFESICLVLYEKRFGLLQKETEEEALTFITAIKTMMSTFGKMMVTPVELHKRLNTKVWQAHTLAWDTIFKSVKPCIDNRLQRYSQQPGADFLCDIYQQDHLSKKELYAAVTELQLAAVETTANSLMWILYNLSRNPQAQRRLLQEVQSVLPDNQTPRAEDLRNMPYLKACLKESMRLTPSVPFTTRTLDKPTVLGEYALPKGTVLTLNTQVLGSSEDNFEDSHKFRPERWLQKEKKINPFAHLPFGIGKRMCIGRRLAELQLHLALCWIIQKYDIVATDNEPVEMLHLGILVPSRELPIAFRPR
Summary of the method: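 UV-visible difference-spectra titration at ambient temperature with enzyme at 1 μM in 10 mM potassium phosphate. Ligand added from DMSO stock, solvent ≤2%, with 8 min incubation per point before each wavelength scan. Where Adx was present, 10 μM hAdx (WT or L80V) was baselined in the cuvette before enzyme and ligand.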

hCYP24A1 = target: T3, hCYP24A1 (Homo sapiens, UniProt Q07973); assay: Reconstituted hCYP24A1 functional assay; assay type: biochemical; conditions: D72N_D76N hAdx double mutant; substrate 5 μM
T3 sequence (Q07973 36-514): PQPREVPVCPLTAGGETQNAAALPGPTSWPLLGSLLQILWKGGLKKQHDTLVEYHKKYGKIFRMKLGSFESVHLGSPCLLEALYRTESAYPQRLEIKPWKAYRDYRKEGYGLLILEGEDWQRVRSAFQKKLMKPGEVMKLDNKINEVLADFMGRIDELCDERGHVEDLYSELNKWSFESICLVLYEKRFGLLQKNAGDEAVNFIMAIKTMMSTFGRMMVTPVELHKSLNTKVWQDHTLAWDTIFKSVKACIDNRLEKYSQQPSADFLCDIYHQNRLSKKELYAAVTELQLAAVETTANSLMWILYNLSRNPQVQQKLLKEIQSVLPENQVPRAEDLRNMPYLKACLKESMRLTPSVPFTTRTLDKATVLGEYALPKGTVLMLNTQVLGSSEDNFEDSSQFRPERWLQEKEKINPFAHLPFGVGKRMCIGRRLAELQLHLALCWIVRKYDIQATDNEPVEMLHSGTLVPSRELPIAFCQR
T3 sequence (P10109 61-184 D132N/D136N partner): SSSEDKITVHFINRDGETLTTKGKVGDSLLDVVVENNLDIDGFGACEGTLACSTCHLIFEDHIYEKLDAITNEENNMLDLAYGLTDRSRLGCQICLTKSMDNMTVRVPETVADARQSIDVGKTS

[1] = target: T4, human cytochrome P450 24A1 (hCYP24A1), cleaved and separated from the hAdx_hCYP24A1 fusion (human, UniProt Q07973 36-514); assay: cross-linking
T4 sequence (looked up): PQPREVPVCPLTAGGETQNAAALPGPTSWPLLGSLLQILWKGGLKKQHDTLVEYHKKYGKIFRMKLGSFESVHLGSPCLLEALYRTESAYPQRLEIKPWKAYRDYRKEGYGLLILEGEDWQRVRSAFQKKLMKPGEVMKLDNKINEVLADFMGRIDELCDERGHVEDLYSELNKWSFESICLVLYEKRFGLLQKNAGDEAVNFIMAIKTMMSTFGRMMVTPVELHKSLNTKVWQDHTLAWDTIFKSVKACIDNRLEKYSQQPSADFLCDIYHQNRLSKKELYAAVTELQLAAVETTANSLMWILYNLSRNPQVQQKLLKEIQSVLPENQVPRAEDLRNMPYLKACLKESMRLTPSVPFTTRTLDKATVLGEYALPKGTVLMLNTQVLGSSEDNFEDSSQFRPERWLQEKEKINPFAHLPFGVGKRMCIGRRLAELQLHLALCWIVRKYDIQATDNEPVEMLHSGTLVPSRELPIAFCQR

Molecule: C=C1/C(=C\C=C2/CCC[C@]3(C)[C@@H]([C@H](C)CCCC(C)C)CC[C@@H]23)C[C@@H](O)C[C@@H]1O [1α(OH)D]
- substrate quality for rat CYP24A1 (rat CYP24A1): poor substrate
- Kd (human CYP24A1 (hCYP24A1); +hAdx (WT, 10-fold, 10 μM)): 700 ± 50 nM
- ΔAmax (human CYP24A1 (hCYP24A1); +hAdx (WT, 10-fold, 10 μM)): 0.055 ± 0.004 AU
- Kd (human CYP24A1 (hCYP24A1); hCYP24A1 1 μM, no hAdx): 400 ± 100 nM
- ΔAmax (human CYP24A1 (hCYP24A1); hCYP24A1 1 μM, no hAdx): 0.04 ± 0.008 AU
- spectral response on titration (type-I, high-spin transition) (human CYP24A1 (hCYP24A1)): type-I response, albeit with a more noticeable increase in the high-spin transition

Molecule: C=C1/C(=C/C=C2\CCC[C@@]3(C)C2CC[C@@H]3C(C)CCC(O)C(C)(C)O)C[C@@H](O)C[C@@H]1O (stereo partly drawn) [1α,24,25(OH)3D]
- Kd (human CYP24A1 (hCYP24A1); +hAdx (WT, 10-fold, 10 μM)): 4000 ± 40 nM
- ΔAmax (human CYP24A1 (hCYP24A1); +hAdx (WT, 10-fold, 10 μM)): 0.04 ± 0.003 AU
- spectral response on titration (type-I, high-spin transition) (human CYP24A1 (hCYP24A1)): only a minimal type-I response

Molecule: C=C1/C(=C\C=C2/CCC[C@]3(C)[C@@H]([C@H](C)CCCC(C)(C)O)CC[C@@H]23)C[C@@H](O)C[C@@H]1O [1α,25(OH)2D]
- ΔAmax (rat CYP24A1 (rCYP24A1)): 0.05 ± 0.004 AU
- substrate remaining (hCYP24A1): approximately 60%
- ΔAmax (human CYP24A1 (hCYP24A1); 10-fold excess of D72N_D76N hAdx): 0.02 ± 0.002 AU
- ΔAmax (human CYP24A1 (hCYP24A1); 10-fold excess of L80I hAdx): 0.04 ± 0.003 AU
- ΔAmax (human CYP24A1 (hCYP24A1); 10-fold excess of L80Q hAdx): 0.02 ± 0.001 AU
- ΔAmax (human CYP24A1 (hCYP24A1); 10-fold excess of L80V hAdx): 0.04 ± 0.003 AU
- ΔAmax (human CYP24A1 (hCYP24A1); +hAdx (WT, 10-fold, 10 μM)): 0.03 ± 0.004 AU
- ΔAmax (human CYP24A1 (hCYP24A1); hCYP24A1 1 μM, no hAdx): 0.03 ± 0.004 AU and 0.03 ± 0.005 AU
- spectral response on titration (type-I, high-spin transition) (human CYP24A1 (hCYP24A1)): type-I transition of the Soret band

Molecule: C=C1CC[C@H](O)C/C1=C/C=C1\CCC[C@]2(C)[C@@H]([C@H](C)CCCC(C)(C)O)CC[C@@H]12 [25(OH)D]
- spectral response on titration (type-I, high-spin transition) (human CYP24A1 (hCYP24A1)): no measureable high-spin form is detected
- binding affinity relative to other substrates (human CYP24A1 (hCYP24A1); interaction could not be saturated): likely binds with a weaker affinity than the other substrates tested

B1: human adrenodoxin (hAdx), unfused, wild type (natural protein)
chain: SSSEDKITVHFINRDGETLTTKGKVGDSLLDVVVENNLDIDGFGACEGTLACSTCHLIFEDHIYEKLDAITDEENDMLDLAYGLTDRSRLGCQICLTKSMDNMTVRVPETVADARQSIDVGKTS
- binding result [1]: binds

B2: human adrenodoxin mutant L80I (natural protein)
chain: SSSEDKITVHFINRDGETLTTKGKVGDSLLDVVVENNLDIDGFGACEGTLACSTCHLIFEDHIYEKLDAITDEENDMLDIAYGLTDRSRLGCQICLTKSMDNMTVRVPETVADARQSIDVGKTS
- binding result [1]: binds

B3: human adrenodoxin mutant L80Q (natural protein)
chain: SSSEDKITVHFINRDGETLTTKGKVGDSLLDVVVENNLDIDGFGACEGTLACSTCHLIFEDHIYEKLDAITDEENDMLDQAYGLTDRSRLGCQICLTKSMDNMTVRVPETVADARQSIDVGKTS
- binding result [1]: binds

B4: human adrenodoxin mutant L80V (natural protein)
chain: SSSEDKITVHFINRDGETLTTKGKVGDSLLDVVVENNLDIDGFGACEGTLACSTCHLIFEDHIYEKLDAITDEENDMLDVAYGLTDRSRLGCQICLTKSMDNMTVRVPETVADARQSIDVGKTS
- binding result [1]: binds
